Experimental data from PMC6500731 (Clinical cancer research : an official journal of the …, 2018).
Read-outs that look alike come from different tables or passages of the source.

Tests used:
[1] = test system: protein synthesis in DLBCL cells; assay: O-propargyl puromycin; format: cell-based; settings: concentrations relative to LD50, 4, 16 or 24 hours
Procedure, shortened: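 DLBCL cells treated 4, 16 or 24 h with test compound, silvestrol or carboplatin, at concentrations scaled to each agent's LD50. Cells pulsed with O-propargyl puromycin, washed twice in PBS and click-labelled with Alexa-488 azide. Flow cytometry gave mean fluorescence on live-gated cells, normalised to DMSO. Mean ± SEM, n=3; unpaired two-tailed t-tests with Benjamini–Krieger–Yekutieli correction.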

NIH/3T3 cells = assay: Viability; format: cell-based
SNU-398 [2] = assay: Western blot in SNU-398 cells; format: cell-based; settings: 16 hours; for activity against mTORC1 targets (phosphorylation of S6 and 4EBP1): 200 nM rapamycin, 100 nM silvestrol, 1 μM elatol
SNU-398 [3] = assay: Viability assay in SNU-398 cells; format: cell-based; settings: for type of effect on SNU-398 cells: 72-hour treatment; for LD50: SNU-398, 72-hour treatment
[4] = test system: Non-Hodgkin Lymphoma cell lines; assay: Viability assay; format: cell-based; settings: for activity against non-Hodgkin lymphoma (NHL) cell lines (LD50): initial screen hits, DLBCL cell lines, Fig. 1A
Atf4−/− and WT MEFs = assay: Viability; format: cell-based, Murine; settings: Mus musculus, 72 h, read-out: IC50, viability, Atf4−/− MEFs, 72 hour
p97 = p97 (Homo sapiens, UniProt P55072); assay: Malachite green ATP hydrolysis counter-screen, p97; format: biochemical
eIF4A1-K82R = eIF4A1-K82R (Homo sapiens, UniProt P60842, K82R); assay: Malachite green ATP hydrolysis assay, eIF4A1-K82R mutant; format: biochemical
Procedure, shortened: (§1)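 Malachite green ATPase run at 37 °C for 1 h. eIF4A1 wild-type, K82R (500 nM) or K238E (500 nM) in 20 mM MES-NaOH pH 6.0, 100 mM potassium acetate, 2.5 mM MgCl2, 1% glycerol, 1 mM DTT. ATP gradient 0–2 mM. Aliquot mixed with 9.3 µM malachite green, 53 mM ammonium molybdate, 1 M HCl, 0.04% Tween 20. Mean ± SEM, n=3.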

eIF4A1 helicase activity = eIF4A1 helicase activity (Homo sapiens, UniProt P60842); assay: Fluorescence-based helicase assay; format: biochemical; settings: cell-free, RNA unwinding de-quenching
DDX39A = DDX39A (Homo sapiens, UniProt O00148); assay: Malachite green ATP hydrolysis counter-screen, DDX39A; format: biochemical
[5] = test system: primary chronic lymphocytic leukemia (CLL) cells; assay: OPP labeling in primary CLL patient cells; format: cell-based
[6] = test system: normal human peripheral-blood mononuclear cells; assay: Potency against normal peripheral-blood mononuclear cells; format: cell-based; settings: Fig. S1B
eIF4A1 [7] = target: T1, eIF4A1 (Homo sapiens, UniProt P60842); assay: Malachite green ATP hydrolysis assay, wildtype eIF4A1; format: biochemical
Procedure, shortened: as §1

[8] = test system: engrafted B16 murine melanoma cells; settings: 10 mg/kg daily i.p. or p.o.; cited from earlier work
DDX3 = DDX3 (Homo sapiens, UniProt O00571); assay: Malachite green ATP hydrolysis counter-screen, DDX3; format: biochemical
OCI-Ly3 = assay: Protein; format: cell-based; settings: OCI-Ly3, Fig. S3D
DLBCL cell lines [9] = assay: Proliferation assay; format: cell-based; settings: three DLBCL cell lines, single elatol treatment
Procedure, shortened: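 Three DLBCL lines seeded on day 0 and given a single dose of DMSO vehicle or test compound at indicated concentrations. Viable cells counted daily by trypan blue exclusion. Mean ± SEM, n=3.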

[10] = test system: 97 oncogenic and related kinases; assay: Commercial kinome screen; format: binding
[11] = test system: eIF2α-S51 A/A and S/S MEFs; assay: Viability; format: cell-based, Murine; settings: Mus musculus, 72 h
[12] = target: bacterial chaperonin GroEL (Escherichia coli, UniProt P0A6F5); assay: Malachite green ATP hydrolysis counter-screen, GroEL; format: biochemical
SU-DHL-6 flank tumors = assay: SU-DHL-6 xenograft; format: in vivo
Procedure, shortened: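 Female SCID mice, 8–10 weeks old. 2 × 10^6 SU-DHL-6 cells, washed in ice-cold PBS and mixed 1:1 with matrigel, injected s.c. into the right flank. At 60 mm3, mice pair-matched to vehicle (sterile water, 5.2% tween-80, 5.2% PEG-400) or 20 mg/kg test compound i.p. daily for 5 days. Weight and tumor volume measured twice weekly; mean ± SEM, n=8.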

DLBCL cell lines [13] = assay: Apoptosis assay; format: cell-based
Procedure, shortened: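 Flow-cytometric cell death: DLBCL cell lines treated as indicated for 24 h, alone or combined with the PERK inhibitor GSK2606414 or with 200 nM ISRIB. Cells washed once in ice-cold PBS, then co-stained with PE-Annexin V and 7-aminoactinomycin D. Mean ± SEM, n=3 biological replicates; unpaired two-tailed t-tests.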

eIF4A1-K238E = eIF4A1-K238E (Homo sapiens, UniProt P60842, K238E); assay: Malachite green ATP hydrolysis assay, eIF4A1-K238E mutant; format: biochemical
Procedure, shortened: as §1

[14] = Tolerability in non-tumor bearing SCID mice; format: in vivo; settings: for tolerability: non-tumor bearing SCID mice
Procedure, shortened: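 Non-tumor-bearing female SCID mice, 8–10 weeks old, dosed i.p. daily for 5 days at 10, 20 or 30 mg/kg and monitored for weight and activity. Complete blood counts (white blood cells, hemoglobin, platelets) measured on a Hemavet950. For 20 mg/kg: mean ± SEM, n=17 vehicle and 7 treated.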

HEK-293 cells = assay: Dual-luciferase reporter assay; format: cell-based; settings: eight-hour treatment
Procedure, shortened: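 HEK-293 cells (7 × 10^5) transfected with 400 ng of a dual-luciferase plasmid using Lipofectamine 3000. Treated 36 h after transfection for 8 h, then lysed with a dual-luciferase kit and read in triplicate. Luciferase units normalized to DMSO-treated cells; mean ± SEM, n=3.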

eIF4A1 [15] = target: T1, eIF4A1; assay: Isothermal titration calorimetry; format: binding
Procedure, shortened: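 eIF4A dialysed 12 h against 20 mM MES-KOH pH 6.0, 10 mM potassium acetate, 2.5 mM MgCl2, 1% glycerol, 1 mM DTT. Protein was matched to 2% DMSO, degassed and placed in the cell. 12–20 injections of 0.2 mM test compound in the same buffer, every 200 s over 3000 s. Peaks integrated to 75 s post-injection and fit to an independent binding model. Replicates run at 25 and 10 µM eIF4A.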

OCI-Ly3 cells = assay: Polysome profiling; format: cell-based; settings: OCI-Ly3, 2 μM elatol
human chaperone HSP70 = human chaperone HSP70 (Homo sapiens, UniProt P0DMV8); assay: Malachite green ATP hydrolysis counter-screen, HSP70; format: biochemical
DDX17 = DDX17 (Homo sapiens, UniProt Q92841); assay: Malachite green ATP hydrolysis counter-screen, DDX17; format: biochemical
[16] = test system: Harvard/Wellcome cancer cell line collection; assay: Growth inhibition screen, Harvard/Wellcome cell line collection; format: cell-based; settings: 344/924 cell lines
OCI-Ly3 xenograft = assay: OCI-Ly3 xenograft; format: in vivo
Procedure, shortened: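 Female SCID mice, 8–10 weeks old. 10 × 10^6 OCI-Ly3 cells, washed in ice-cold PBS and mixed 1:1 with matrigel, implanted s.c. in the flank. Tumors dissected at 500 mm3, dissociated, and 1 × 10^6 serially transplanted cells implanted s.c. At ≥50 mm3, mice pair-matched to vehicle or 40 mg/kg i.p. twice weekly. Weight and tumor volume monitored twice weekly; n=8; two-way ANOVA.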

[17] = Single-dose maximum tolerated dose study; format: in vivo; settings: for tolerability, single dose: five female CD-1 mice

T1 sequence (P60842 whole entry): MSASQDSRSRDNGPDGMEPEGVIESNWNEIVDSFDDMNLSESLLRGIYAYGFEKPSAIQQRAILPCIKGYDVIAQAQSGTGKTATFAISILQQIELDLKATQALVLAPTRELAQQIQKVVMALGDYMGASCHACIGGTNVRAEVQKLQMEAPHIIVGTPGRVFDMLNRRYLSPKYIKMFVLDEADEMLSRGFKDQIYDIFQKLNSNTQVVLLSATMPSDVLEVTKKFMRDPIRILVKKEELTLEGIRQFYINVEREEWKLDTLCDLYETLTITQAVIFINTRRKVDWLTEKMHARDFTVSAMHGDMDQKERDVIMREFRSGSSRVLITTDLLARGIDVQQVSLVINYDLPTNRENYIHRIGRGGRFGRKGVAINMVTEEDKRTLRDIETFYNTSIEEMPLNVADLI
Chain of eIF4A1 helicase activity (P60842 whole entry): as above
Chain of bacterial chaperonin GroEL (P0A6F5 whole entry): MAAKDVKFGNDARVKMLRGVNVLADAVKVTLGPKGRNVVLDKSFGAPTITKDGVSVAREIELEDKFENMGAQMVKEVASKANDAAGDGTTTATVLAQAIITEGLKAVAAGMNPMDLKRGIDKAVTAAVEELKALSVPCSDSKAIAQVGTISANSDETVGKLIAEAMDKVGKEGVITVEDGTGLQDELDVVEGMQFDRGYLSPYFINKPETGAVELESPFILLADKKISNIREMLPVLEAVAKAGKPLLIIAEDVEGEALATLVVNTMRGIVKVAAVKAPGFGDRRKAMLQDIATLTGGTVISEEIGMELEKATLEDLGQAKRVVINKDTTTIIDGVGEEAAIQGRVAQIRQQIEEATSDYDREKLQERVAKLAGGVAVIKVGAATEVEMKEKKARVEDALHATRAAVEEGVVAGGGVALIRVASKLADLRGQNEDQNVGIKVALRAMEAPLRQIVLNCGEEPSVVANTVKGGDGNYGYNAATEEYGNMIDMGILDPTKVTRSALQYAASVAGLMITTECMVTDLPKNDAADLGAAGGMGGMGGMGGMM
Chain of DDX17 (Q92841 whole entry, species assumed): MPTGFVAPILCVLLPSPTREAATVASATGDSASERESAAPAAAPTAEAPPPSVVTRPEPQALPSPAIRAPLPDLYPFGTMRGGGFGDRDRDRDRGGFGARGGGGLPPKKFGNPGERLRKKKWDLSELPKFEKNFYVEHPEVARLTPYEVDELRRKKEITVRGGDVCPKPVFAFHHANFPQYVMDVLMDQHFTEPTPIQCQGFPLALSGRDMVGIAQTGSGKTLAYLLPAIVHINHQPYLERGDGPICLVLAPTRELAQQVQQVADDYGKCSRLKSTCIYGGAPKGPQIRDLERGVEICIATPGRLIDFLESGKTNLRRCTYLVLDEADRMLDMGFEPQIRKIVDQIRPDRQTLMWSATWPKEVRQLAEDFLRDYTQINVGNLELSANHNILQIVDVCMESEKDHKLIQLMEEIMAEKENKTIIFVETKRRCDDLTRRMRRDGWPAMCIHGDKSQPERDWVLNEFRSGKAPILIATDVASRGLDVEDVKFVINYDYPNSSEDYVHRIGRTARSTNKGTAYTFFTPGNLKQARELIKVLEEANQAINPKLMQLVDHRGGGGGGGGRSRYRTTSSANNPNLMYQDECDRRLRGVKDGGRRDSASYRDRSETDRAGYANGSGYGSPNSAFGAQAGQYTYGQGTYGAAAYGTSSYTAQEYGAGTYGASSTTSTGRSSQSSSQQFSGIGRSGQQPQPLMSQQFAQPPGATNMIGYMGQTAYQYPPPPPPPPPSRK
Chain of DDX39A (O00148 whole entry, species assumed): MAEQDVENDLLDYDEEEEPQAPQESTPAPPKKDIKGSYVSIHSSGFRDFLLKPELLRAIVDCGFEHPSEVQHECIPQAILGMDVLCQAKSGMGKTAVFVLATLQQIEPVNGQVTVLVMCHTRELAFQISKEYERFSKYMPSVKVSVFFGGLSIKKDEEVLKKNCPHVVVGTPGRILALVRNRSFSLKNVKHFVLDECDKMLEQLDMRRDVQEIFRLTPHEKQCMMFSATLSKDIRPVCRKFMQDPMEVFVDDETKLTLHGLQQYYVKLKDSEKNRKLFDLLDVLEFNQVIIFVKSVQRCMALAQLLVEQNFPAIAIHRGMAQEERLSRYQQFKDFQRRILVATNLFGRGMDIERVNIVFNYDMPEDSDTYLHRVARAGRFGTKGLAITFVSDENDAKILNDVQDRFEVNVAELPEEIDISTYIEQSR
Chain of p97 (P55072 whole entry): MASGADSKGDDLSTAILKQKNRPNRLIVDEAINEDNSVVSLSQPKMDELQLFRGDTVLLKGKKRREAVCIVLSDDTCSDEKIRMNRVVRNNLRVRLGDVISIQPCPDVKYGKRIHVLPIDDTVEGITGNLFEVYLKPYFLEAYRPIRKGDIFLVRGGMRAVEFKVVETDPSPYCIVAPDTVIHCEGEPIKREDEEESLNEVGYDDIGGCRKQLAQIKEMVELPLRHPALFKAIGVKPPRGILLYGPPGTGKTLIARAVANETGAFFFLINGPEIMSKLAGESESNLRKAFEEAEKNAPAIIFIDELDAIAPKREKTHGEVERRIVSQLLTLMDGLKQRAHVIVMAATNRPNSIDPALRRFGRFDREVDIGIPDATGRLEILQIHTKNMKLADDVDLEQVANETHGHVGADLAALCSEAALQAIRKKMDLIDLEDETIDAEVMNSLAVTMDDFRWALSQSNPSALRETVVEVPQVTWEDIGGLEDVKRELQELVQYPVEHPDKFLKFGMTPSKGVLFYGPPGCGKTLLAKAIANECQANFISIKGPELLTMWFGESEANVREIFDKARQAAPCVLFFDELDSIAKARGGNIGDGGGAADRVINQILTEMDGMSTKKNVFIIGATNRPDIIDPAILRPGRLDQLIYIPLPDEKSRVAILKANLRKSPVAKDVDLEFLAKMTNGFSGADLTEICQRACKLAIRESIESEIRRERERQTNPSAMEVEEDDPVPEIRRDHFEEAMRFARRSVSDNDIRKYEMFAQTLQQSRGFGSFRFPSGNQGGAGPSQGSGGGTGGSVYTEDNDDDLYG
Chain of eIF4A1-K82R (P60842 whole entry K82R): as the sequence (P60842 whole entry) above, with K82R counted along it
Chain of DDX3 (O00571 whole entry, species assumed): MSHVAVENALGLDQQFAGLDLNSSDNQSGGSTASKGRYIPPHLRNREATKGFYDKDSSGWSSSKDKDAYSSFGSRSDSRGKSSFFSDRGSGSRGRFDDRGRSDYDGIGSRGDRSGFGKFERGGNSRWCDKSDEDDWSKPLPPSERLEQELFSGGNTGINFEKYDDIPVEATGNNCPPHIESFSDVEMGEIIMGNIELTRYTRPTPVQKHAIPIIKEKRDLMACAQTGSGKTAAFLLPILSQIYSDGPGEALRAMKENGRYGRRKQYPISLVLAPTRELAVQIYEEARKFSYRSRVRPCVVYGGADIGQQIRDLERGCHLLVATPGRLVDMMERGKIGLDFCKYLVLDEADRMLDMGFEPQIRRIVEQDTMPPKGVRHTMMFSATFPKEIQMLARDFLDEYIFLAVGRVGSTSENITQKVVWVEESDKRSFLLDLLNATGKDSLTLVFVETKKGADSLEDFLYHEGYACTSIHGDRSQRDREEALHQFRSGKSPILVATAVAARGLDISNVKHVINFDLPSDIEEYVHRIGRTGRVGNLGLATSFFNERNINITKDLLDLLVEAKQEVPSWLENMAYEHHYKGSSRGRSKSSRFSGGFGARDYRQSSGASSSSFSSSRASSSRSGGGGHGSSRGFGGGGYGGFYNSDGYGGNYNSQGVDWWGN
Chain of eIF4A1-K238E (P60842 whole entry K238E): as the sequence (P60842 whole entry) above, with K238E counted along it
Chain of human chaperone HSP70 (P0DMV8 whole entry): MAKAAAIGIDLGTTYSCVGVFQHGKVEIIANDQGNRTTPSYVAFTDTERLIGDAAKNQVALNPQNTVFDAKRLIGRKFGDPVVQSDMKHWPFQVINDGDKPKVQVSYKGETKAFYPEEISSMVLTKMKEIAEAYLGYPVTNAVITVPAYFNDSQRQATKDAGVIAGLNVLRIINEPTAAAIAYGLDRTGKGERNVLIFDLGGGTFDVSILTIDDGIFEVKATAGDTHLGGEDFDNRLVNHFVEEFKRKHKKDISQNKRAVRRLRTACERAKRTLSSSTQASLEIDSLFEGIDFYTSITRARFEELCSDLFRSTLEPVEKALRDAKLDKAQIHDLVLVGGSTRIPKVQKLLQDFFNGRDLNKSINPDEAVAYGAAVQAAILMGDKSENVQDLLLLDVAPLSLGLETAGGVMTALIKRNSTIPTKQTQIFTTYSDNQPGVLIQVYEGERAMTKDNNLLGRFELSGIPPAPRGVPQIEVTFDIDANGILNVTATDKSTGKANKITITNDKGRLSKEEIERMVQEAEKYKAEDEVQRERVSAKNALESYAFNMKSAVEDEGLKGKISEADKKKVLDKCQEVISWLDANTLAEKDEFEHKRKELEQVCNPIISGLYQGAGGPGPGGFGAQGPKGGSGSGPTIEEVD

Structure (SMILES): N.N.O=C([O-])C1(C(=O)[O-])CCC1.[Pt+2] [carboplatin]
- protein synthesis measured by incorporation of OPP [1]: no significant decline
- change in drug sensitivity on eIF4A1 knockdown (NIH/3T3 cells; NIH-3T3 shRLuc vs sh4A1): no change in drug sensitivity

Structure (SMILES): COC(=O)[C@H]1[C@@H](O)[C@@]2(O)c3c(OC)cc(O[C@@H]4O[C@@H]([C@H](O)CO)CO[C@H]4OC)cc3O[C@@]2(c2ccc(OC)cc2)[C@@H]1c1ccccc1 [silvestrol]
- protein synthesis measured by incorporation of OPP [1]: global decline of protein synthesis
- activity against mTORC1 targets (phosphorylation of S6 and 4EBP1) (SNU-398 [2]): no activity
- type of effect on SNU-398 cells (SNU-398 [3]): highly cytotoxic
- LD50 (SNU-398 [3]): 41 nM
- increased potency of silvestrol relative to elatol (NIH/3T3 cells; 3T3 fibroblasts, Fig. 5F): > 500 x

Structure (SMILES): CC(C)=C[C@@H]1C[C@H](C)c2c(O)cc(C)c3c2C1=C(C)C(=O)C3=O [elisabatin A, reference compound]
- activity against non-Hodgkin lymphoma (NHL) cell lines (LD50) [4]: > 10 µM

Structure (SMILES): C=C1CC[C@@](C)(c2cc(Br)c(C)cc2O)[C@H]1C [allolaurinterol, reference compound]
- activity against non-Hodgkin lymphoma (NHL) cell lines (LD50) [4]: > 10 µM

Structure (SMILES): C=C1C[C@H](O)[C@H](Br)C(C)(C)[C@@]12CCC(C)=C(Cl)C2 [elatol]
- IC50 (Atf4−/− and WT MEFs): 2.79 µM
- protein synthesis measured by incorporation of OPP [1]: global decline of protein synthesis
- activity against ATP hydrolysis by p97 (p97): no activity
- IC50 (eIF4A1-K82R): 85.5 ± 31.8 µM
- effect on eIF4A1 helicase activity (eIF4A1 helicase activity): inhibition
- activity against ATP hydrolysis by DDX39A (DDX39A): no activity
- protein translation measured by OPP labeling ([5]; primary CLL cells stimulated with anti IgM): significantly reduced protein translation
- OPP labeling ([5]; unstimulated primary CLL cells, or non-malignant T-cells): did not significantly inhibit OPP labeling
- potency against normal PBMC relative to tumor lines [6]: less potent
- activity against mTORC1 targets (phosphorylation of S6 and 4EBP1) (SNU-398 [2]): no activity
- ATF4 expression (SNU-398 [2]; SNU-398, 1 μM elatol): induced expression of the transcription factor ATF4
- IC50 (eIF4A1 [7]): 16.4 µM
- type of effect on SNU-398 cells (SNU-398 [3]): highly cytotoxic
- LD50 (SNU-398 [3]): 219 nM
- antitumor activity [8]: antitumor activity
- activity against ATP hydrolysis by DDX3 (DDX3): no activity
- concentration at which mRNA reductions become significant (OCI-Ly3): 500 to 1000 nM
- concentration at which protein-expression changes begin (OCI-Ly3): 100 nM
- effect on proliferation (DLBCL cell lines [9]): completely halted proliferation
- activity against 97 oncogenic and related kinases [10]: no activity
- IC50 ([11]; read-out: IC50, viability, eIF2α-S51 A/A MEFs, 72 hour): 1.03 µM
- IC50 ([11]; read-out: IC50, viability, eIF2α-S51 S/S MEFs, 72 hour): 1.4 µM
- activity against ATP hydrolysis by GroEL [12]: no activity
- time tumor growth was halted from the start of treatment (SU-DHL-6 flank tumors; 20 mg/kg i.p. daily for 5 days, one cycle): 12 days
- tolerability in tumor-bearing mice (SU-DHL-6 flank tumors; 20 mg/kg i.p. daily, first five-day cycle): weight loss and overt signs of toxicity
- effect of ISRIB on elatol's toxicity (DLBCL cell lines [13]; OCI-Ly3 cells, combination with 200 nM ISRIB): no effect
- effect of PERK inhibitor GSK2606414 on elatol's potency (DLBCL cell lines [13]; annexin V staining, 24 hours, combination with PERKi): no significant reversal
- apoptosis (DLBCL cell lines [13]; by 24 hours, most sensitive DLBCL line): greater than 50%
- IC50 (eIF4A1-K238E): 34.2 ± 12.8 µM
- toxic concentration in the preliminary screen of cancer cell lines ([4]; preliminary screen): less than 1 μM
- fold less potent than silvestrol ([4]; sensitive tumor cells in vitro): 5–10 fold
- tolerability ([14]; 10 mg/kg daily x 5 days i.p.): neither 10 mg/kg nor 20 mg/kg resulted in signs of toxicity
- Day 5 complete blood counts versus vehicle ([14]; 20 mg/kg daily for 5 days): no differences
- tolerability ([14]; 20 mg/kg daily x 5 days i.p.): neither 10 mg/kg nor 20 mg/kg resulted in signs of toxicity
- tolerability ([14]; 30 mg/kg daily i.p., stopped after three days): weight loss and reduced animal activity
- cap-dependent versus IRES driven luciferase expression (HEK-293 cells): down-regulated cap-dependent protein translation more strongly than cap-independent IRES driven expression
- Kd (eIF4A1 [15]): 1.98 ± 0.31 µM
- polysome translation (OCI-Ly3 cells; 16 hours): complete elimination of polysome translation
- polysome translation (OCI-Ly3 cells; two-hour treatment): moderately reduced polysome translation
- activity against ATP hydrolysis by HSP70 (human chaperone HSP70): no activity
- activity against ATP hydrolysis by DDX17 (DDX17): no activity
- share of cell lines having IC50 < 1μM [16]: 37%
- tolerability in tumor-bearing mice (OCI-Ly3 xenograft; 40 mg/kg i.p. twice per week): well-tolerated
- tumor growth compared to vehicle-treated controls (OCI-Ly3 xenograft; 40 mg/kg i.p. twice per week, p=0.0117): significant reduction of tumor growth
- tolerability in tumor-bearing mice (OCI-Ly3 xenograft; single dose at 65 mg/kg, OCI-Ly3 engrafted SCID mice): morbidity and weight loss
- tolerability, single dose ([17]; 50 mg/kg single i.p. dose): tolerated 50 mg/kg without issue
- tolerability, single dose ([17]; 65 mg/kg single i.p. dose): tolerated 65 mg/kg without issue
- mice dying or moribund requiring sacrifice ([17]; 80 mg/kg single i.p. dose, within five days): 3/5
- mortality, single dose ([17]; 100 mg/kg single i.p. dose, within five days): all five animals in group 2 died
- tolerated dose relative to silvestrol ([17]; CD-1, SCID, mouse, in vivo, 14 days): ~ 100 x

Structure (SMILES): CO[C@H]1C[C@@H]2CC[C@@H](C)[C@@](O)(O2)C(=O)C(=O)N2CCCC[C@H]2C(=O)O[C@H]([C@H](C)C[C@@H]2CC[C@@H](O)[C@H](OC)C2)CC(=O)[C@H](C)/C=C(\C)[C@@H](O)[C@@H](OC)C(=O)[C@H](C)C[C@H](C)/C=C/C=C/C=C/1C [rapamycin, reference compound]
- activity against mTORC1 targets (phosphorylation of S6 and 4EBP1) (SNU-398 [2]): potently inhibits phosphorylation
- type of effect on SNU-398 cells (SNU-398 [3]): cytostatic
